Published values pooled from the literature.
Each line is one published result; the experiments were not run side by side.
Cell line: HepG2
Effect on: cell growth or viability

`CC1=C(O)C(=O)C=C2C1=CC=C1[C@@]2(C)CC[C@@]2(C)[C@@H]3C[C@](C)(C(=O)O)CC[C@]3(C)CC[C@]12C` has an IC50 of 2.53 µM (CCK-8; 24 h).
`Nc1c(C(=O)N2CC(F)(F)C2)sc2ncccc12` gave an IC50 of > 100 µM (72 h).
With `N=C(CC(O)c1cc2c(F)cc(F)cc2c2cc(C(F)(F)F)ccc12)Nc1ccc(-c2ccc(F)cc2)cc1` (centres unmarked) the IC50 was 10.5 µM (neutral red; 24 h).
For `CC(C)=CCC[C@](C)(O)[C@H]1CC[C@]2(C)[C@@H]1[C@H](O)C[C@@H]1[C@@]3(C)CC[C@H](O)C(C)(C)[C@@H]3[C@@H](O[C@@H]3O[C@H](CO)[C@@H](O)[C@H](O)[C@H]3O)C[C@]12C`, the IC50 was 32 µM (CCK-8; 24 h).
`C#CCn1c(C(=O)/C=C/c2ccc(F)cc2)nc2ccccc21` gave an IC50 of 1.72 µM (LDH; 48 h).
`N=C(CC(O)c1cc2c(F)cc(F)cc2c2cc(C(F)(F)F)ccc12)Nc1ccccc1I` (centres unmarked) has an IC50 of 160 µM (neutral red; 24 h).
With `Nc1c(C(=O)Nc2cccnc2)sc2nc(-c3ccccc3)cc(C(F)(F)F)c12` the IC50 was > 100 µM (72 h).
The IC50 of `COc1cc(NC(=N)CC(O)c2cc3c(F)cc(F)cc3c3cc(C(F)(F)F)ccc23)ccc1Br` (centres unmarked) is reported as 15.3 µM (neutral red; 24 h).
With `COc1ccc(-c2cc(C(F)(F)F)c3c(N)c(C(=O)N4CCCC4)sc3n2)cc1` the IC50 was > 50 µM (72 h).
`Fc1ccc2c(-c3nc(Cc4ccccc4)cs3)nn(Cc3ccc(Cl)cc3Cl)c2c1` gave an IC50 of 25.1 µM (48 h).
`CN[C@@H]1C[C@H]2O[C@@](C)([C@@H]1OC)n1c3ccccc3c3c4c(c5c6ccccc6n2c5c31)C(=O)NC4` has an IC50 of 0.0383 µM.
